Test results: ChEMBL document CHEMBL1146074, “Design and synthesis of 1-indol-1-yl-propan-2-ones as inhibitors of human cytosolic phospholipase A2alpha” (J Med Chem, 2006)
The source made the active and inactive calls. No cut-off for these calls is given here.

Tests used:
[1] = target: T1, Cytosolic phospholipase A2 (Homo sapiens, UniProt P47712); test: Inhibition of cPLA2alpha activity assessed by A23187-induced arachidonic acid release in human platelet; assay type: functional
T1 sequence (P47712 whole entry): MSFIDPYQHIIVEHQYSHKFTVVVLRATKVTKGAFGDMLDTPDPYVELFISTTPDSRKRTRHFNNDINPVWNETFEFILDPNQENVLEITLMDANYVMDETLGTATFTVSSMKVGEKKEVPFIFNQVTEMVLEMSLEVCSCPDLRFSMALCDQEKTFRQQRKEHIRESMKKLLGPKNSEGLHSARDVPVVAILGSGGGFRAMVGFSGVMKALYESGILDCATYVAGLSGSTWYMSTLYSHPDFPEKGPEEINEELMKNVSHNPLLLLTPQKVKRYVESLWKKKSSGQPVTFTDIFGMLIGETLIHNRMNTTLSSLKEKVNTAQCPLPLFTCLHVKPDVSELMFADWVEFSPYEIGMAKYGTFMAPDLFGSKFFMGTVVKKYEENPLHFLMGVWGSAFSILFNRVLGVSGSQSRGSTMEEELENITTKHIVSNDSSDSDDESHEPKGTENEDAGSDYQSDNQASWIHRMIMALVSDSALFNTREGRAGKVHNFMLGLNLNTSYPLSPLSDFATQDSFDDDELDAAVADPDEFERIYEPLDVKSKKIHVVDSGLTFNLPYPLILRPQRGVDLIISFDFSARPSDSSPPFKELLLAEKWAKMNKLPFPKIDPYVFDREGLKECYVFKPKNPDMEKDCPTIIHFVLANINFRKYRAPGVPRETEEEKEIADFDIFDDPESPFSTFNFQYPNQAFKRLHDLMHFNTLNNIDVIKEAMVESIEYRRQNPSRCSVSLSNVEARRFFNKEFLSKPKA
Outline: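 Intact human platelets stimulated with calcium ionophore A23187 (1 µM final) for 1 min, with ETYA added to block cyclooxygenase-1 and 12-lipoxygenase. Released arachidonic acid was measured by RP18 HPLC (acetonitrile/10 mM ammonium phosphate pH 7.4, 50:50) with UV at 200 nm, using an internal standard. IC50 values are means of at least two independent determinations.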

[2] = target: T1, Cytosolic phospholipase A2; test: Inhibition of cPLA2-alpha activity assessed by TPA-induced arachidonic acid release in human platelet; assay type: functional
Outline: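 Intact human platelets stimulated with TPA (2 µM final) for 60 min, with the cyclooxygenase/12-lipoxygenase inhibitor ETYA added. Released arachidonic acid was quantified by RP18 HPLC with UV at 200 nm, using an internal standard. Parallel incubations without TPA were used to calculate specific hydrolysis. IC50 values are means of at least two independent determinations.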

[3] = target: T1, Cytosolic phospholipase A2; test: Inhibition of human isolated cPLA2-alpha by vesicle assay
Outline: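 Test compounds were at most 10 µM. Arachidonic acid formed was cleaned up by solid-phase extraction and quantified by reversed-phase HPLC with UV at 200 nm. IC50 values are means of at least two independent determinations.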

[4] = target: T2, Cytosolic phospholipase A2 (Homo sapiens) (UniProt P47712); test: Inhibition of human isolated cPLA2-alpha by vesicle assay at 10 uM
T2 sequence (whole entry): T1 sequence (P47712 whole entry)

[5] = target: T2, Cytosolic phospholipase A2 (Homo sapiens); test: Inhibition of cPLA2-alpha activity assessed by A23187-induced arachidonic acid release in human platelet at 10 uM; assay type: functional
Outline: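 Intact human platelets, with the dual cyclooxygenase/12-lipoxygenase inhibitor ETYA added, stimulated with calcium ionophore A23187 (1 µM final) for 1 min. Arachidonic acid released was measured by reversed-phase HPLC with UV at 200 nm, using 3-(4-decyloxyphenyl)propanoic acid as internal standard. Percent inhibition was read at 10 µM test compound. Cell lysis was checked by turbidimetry.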

Work on CCCCCCCCc1ccc(OCC(=O)Cn2ccc3cc(C(=O)O)ccc32)cc1 yielded an IC50 [1] of 0.41 µM and an IC50 [2] of 0.018 µM.

Compound CCCCCCCCc1ccc(OCC(=O)Cn2cc(C(C)(C)C)c3cc(C(=O)O)ccc32)cc1 has an IC50 [3] of 0.34 µM, an IC50 [1] of 3.3 µM and an IC50 [2] of 0.23 µM.

CCCCCCCCc1ccc(OCC(=O)Cn2cc(C(=O)O)c3ccccc32)cc1 showed an inhibition [4] of 40% and an inhibition [5] of 40%.

With CCCCCCCCc1ccc(OCC(=O)Cn2ccc3c(C(=O)O)cccc32)cc1 the inhibition [4] was 40% and the inhibition [5] was 40%.

CCCCCCCCCCOc1ccc(OCC(=O)Cn2ccc3cc(C(=O)O)ccc32)cc1 gave an IC50 [3] of 0.02 µM, an IC50 [1] of 0.21 µM and an IC50 [2] of 0.0078 µM.

In the case of CCCCCCCCc1ccc(OCC(=O)Cn2ccc3cc(Cl)ccc32)cc1, the inhibition [4] is reported as “inactive” and the inhibition [5] is reported as “inactive”.

CCCCCCCCc1ccc(OCC(=O)Cn2cc(C=O)c3cc(C(=O)O)ccc32)cc1 gave an IC50 [3] of 0.016 µM, an IC50 [1] of 0.38 µM and an IC50 [2] of 0.0097 µM.

With CCCCCCCCc1ccc(OCC(=O)Cn2ccc3cc(OC)ccc32)cc1 the inhibition [4] was “inactive” and the inhibition [5] was 37%.

Compound CCCCCCCCCCOc1ccc(OCC(=O)COc2ccc(C(=O)O)cc2)cc1 has an IC50 [1] of 0.25 µM.

For CCCCCCCCc1ccc(OCC(=O)Cn2ccc3cc(C)ccc32)cc1, the inhibition [4] was “inactive” and the inhibition [5] was “inactive”.

Work on CCCCCCCCCCOc1ccc(OCC(=O)Cn2cc(C(=O)OC)c3cc(C(=O)O)ccc32)cc1 yielded an IC50 [3] of 0.0043 µM, an IC50 [1] of 0.57 µM and an IC50 [2] of 0.0009 µM.

With CCCCCCCCc1ccc(OCC(=O)Cn2cc(C#N)c3cc(C(=O)O)ccc32)cc1 the IC50 [3] was 0.015 µM, the IC50 [1] was 0.37 µM and the IC50 [2] was 0.011 µM.

For CCCCCCCCc1ccc(OCC(=O)Cn2ccc3ccc(C(=O)O)cc32)cc1, the IC50 [3] was 1.1 µM and the IC50 [1] was 4.7 µM.

CCCCCCCCc1ccc(OCC(=O)Cn2ccc3cc(C=O)ccc32)cc1 was tested, and the IC50 [3] was 4.3 µM and the IC50 [1] was 4.9 µM.

For CCCCCCCCc1ccc(OCC(=O)Cn2cc(Cl)c3cc(C(=O)O)ccc32)cc1, the IC50 [3] was 0.11 µM, the IC50 [1] was 1.5 µM and the IC50 [2] was 0.12 µM.

In the case of CCCCCCCCc1ccc(OCC(=O)Cn2ccc3cc(C#N)ccc32)cc1, the inhibition [4] is reported as 25% and the inhibition [5] is reported as 46%.

CCCCCCCCc1ccc(OCC(=O)Cn2c(C(=O)O)cc3ccccc32)cc1 was tested, and the inhibition [4] was “inactive” and the IC50 [1] was 8 µM.

For CCCCCCCCc1ccc(OCC(=O)Cn2ccc3ccccc32)cc1, the inhibition [4] was “inactive” and the inhibition [5] was 43%.

Compound CCCCCCCCc1ccc(OCC(=O)Cn2ccc3cc(C(=O)OC)ccc32)cc1 has an inhibition [4] of 36% and an inhibition [5] of 40%.

In the case of CCCCCCCCc1ccc(OCC(=O)Cn2cc(C(=O)O)c3cc(C(=O)O)ccc32)cc1, the IC50 [3] is reported as 0.89 µM, the IC50 [1] is reported as 6.5 µM and the IC50 [2] is reported as 0.56 µM.

In the case of CCCCCCCCc1ccc(OCC(=O)Cn2ccc3cc(C(N)=O)ccc32)cc1, the IC50 [3] is reported as 0.12 µM and the IC50 [1] is reported as 0.77 µM.

For CCCCCCCCc1ccc(OCC(=O)Cn2cc(C(=O)OC)c3cc(C(=O)O)ccc32)cc1, the IC50 [3] was 0.0049 µM, the IC50 [1] was 1.4 µM and the IC50 [2] was 0.0011 µM.

CCCCCCCCc1ccc(OCC(=O)Cn2cc(C(C)=O)c3cc(C(=O)O)ccc32)cc1 gave an IC50 [3] of 0.016 µM, an IC50 [1] of 1 µM and an IC50 [2] of 0.0064 µM.
